MDM2 E3 inh – Mdm2 E3 ligase (human) inhibition. Q00987. 210,000 compounds, 0.11% hits. signal enhancement, % at 5 µM. cell-based MDM2 ubiquitination luciferase reporter, 2 h; 0 = plate control, 100 = twice control, blank-subtracted. AID 1230;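 active means signal enhancement of 30% or more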;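 further: luminescence tracks abundance of the self-degrading MDM2-luciferase fusion protein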
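Test system: mammalian cells stably expressing self-ubiquitinating, self-degrading MDM2 E3–luciferase fusion; Amount: 2000 cells in each well; Medium: DMEM; Schedule: 4 h settle plus 2 h compound, 37 °C; Technique: SteadyLite luciferase luminescence after 15 min room-temperature reagent incubation; Benchmarks: plate control and blank wells.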
S1P3 antag – blocks the human S1P3 receptor; inhibition, % at 4.98 µM; 170,000 compounds, 0.27% hits; Q99500; CHO S1P3 NFAT-BLA reporter, FRET fluorescence, antagonist mode;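 active means inhibition above the plate cutoff, the mean inhibition of test wells on that plate plus 3 SD, cut at about 28% in these data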;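 further: cells challenged with S1P at its EC80 of 0.8 µM; blue over green emission ratio from cleaved BLA substrate after 4 h stimulation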
Target sequence (Q99500 whole entry, looked up): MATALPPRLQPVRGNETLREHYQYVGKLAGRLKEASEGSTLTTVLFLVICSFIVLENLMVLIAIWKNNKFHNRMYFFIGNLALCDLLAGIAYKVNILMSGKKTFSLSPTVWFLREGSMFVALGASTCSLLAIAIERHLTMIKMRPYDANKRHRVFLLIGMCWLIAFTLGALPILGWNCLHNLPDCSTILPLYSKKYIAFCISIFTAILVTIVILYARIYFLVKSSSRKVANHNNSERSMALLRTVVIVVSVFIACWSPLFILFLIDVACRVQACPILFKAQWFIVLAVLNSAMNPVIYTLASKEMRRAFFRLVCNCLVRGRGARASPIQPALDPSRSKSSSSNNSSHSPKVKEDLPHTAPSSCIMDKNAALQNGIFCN
CHOP inhibitor – blocks CHOP induction under ER stress | CHO-K1 CHOP-promoter luciferase, tunicamycin-induced, 15-18 h | inhibition, % at 10 µM | 220,000 compounds, 3.8% hits;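 active means compounds that reduced the stress-induced luciferase reporter signal by more than about 70% of percent inhibition, limit read from the data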
Hsp70 act – transcriptional activators of Hsp70; 200,000 compounds, 0.04% hits; HeLa Hsp70 promoter luciferase reporter, luminescence; scaled: vehicle 0, proteasome-inhibitor control 100%; activation, % at 10 µM;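 active means activation above the mean across all tested compounds plus 3 SD, cutoff set per campaign, cut at about 5.5% in these data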
A number is an active result; n = inactive; x = not tested or not shown. This is a sample that favours compounds with a hit; in the whole collection about 4% have one here.

SMILES	MDM2 E3 inh	S1P3 antag	CHOP inhibitor	Hsp70 act
O=C(ON=C1CCN(S(=O)(=O)c2ccccc2)CC1)c1ccc(F)cc1	n	x	n	n
O=C(CCCc1ccccc1)c1ccc2c(c1)OCCO2	n	x	89	n
O=C(NCCc1cccs1)C12CN(Cc3ccccc3)CC1C(c1cccc([N+](=O)[O-])c1)=NO2 (stereo unspecified)	n	x	n	n
S=C(Nc1ccc2c(c1)OCO2)NC1CCN(Cc2ccccc2)CC1	n	x	n	n
Cc1nn(-c2ccc(F)cc2)c(C)c1NS(=O)(=O)c1ccc(Cl)cc1	n	n	n	n
CN(C(=O)Nc1ccc(Cl)cc1Cl)[C@H]1c2cc(Br)ccc2OC[C@H]1CO	n	x	89	n
O=C1N/C(=N/N=C/c2ccc(O)cc2)SC1Cc1ccccc1 (stereo unspecified)	n	n	n	x
Cc1nn(S(=O)(=O)c2cccs2)c(C)c1Sc1ccc([N+](=O)[O-])cc1	n	x	n	n
CC(=O)Oc1ccc(N2C(=O)C3C4C=CC(CC4)C3C2=O)cc1[N+](=O)[O-] (stereo unspecified)	n	n	n	n
CC(C)=Cc1c(O)nc2ccccn2c1=O	n	n	n	n
C=CCN(c1ccccc1OC)S(=O)(=O)c1cccc(C(=O)OCC(=O)c2c[nH]c3ccccc23)c1	x	n	73	n
CNC(=O)CSc1nnc(-c2cc3c(C)nn(-c4ccccc4)c3s2)n1C	x	n	x	n
O=C(CN(CCc1ccccc1)S(=O)(=O)c1ccc(Cl)cc1)N/N=C/c1ccc2c(c1)OCO2	n	n	77	n
O=[N+]([O-])c1ccc(Nc2c3ccccc3nc3ccccc23)cc1	n	n	n	n
Cc1ccc(C(C)C)c(OCCNC(=S)Nc2cccc3ccccc23)c1	n	x	76	n
O=C(Nc1nc(-c2ccccc2)cs1)C1CCCCN1S(=O)(=O)c1ccc(Cl)cc1 (stereo unspecified)	n	x	70	n
C=CCn1c(SCC(=O)NCCCC)nc2scc(-c3ccco3)c2c1=O	n	n	93	n
Cc1cccc(NC(=S)NC(C)(C)CC(C)(C)C)c1	n	n	85	n
Cc1ccc(C(=O)n2c(N)nc3ccccc32)cc1	n	n	75	n
CCc1nc(N2CCCC(C)C2)c2oc3ccccc3c2n1 (stereo unspecified)	n	n	72	n
Cc1nc(N2CCN(C(=O)c3ccco3)CC2)c2c3c(sc2n1)CCC3	n	x	n	n
FC(F)(F)c1ccccc1-n1ccnc1	x	x	n	x
Fc1cccc(CN2CCN(Cc3nc(CCc4ccccc4)no3)CC2)c1	n	n	n	n
Cc1ccc(-n2c(N)c(C(=O)Nc3c(C)n(C)n(-c4ccccc4)c3=O)c3nc4ccccc4nc32)cc1C	n	n	91	n
CCc1cc2c(NCC3CCCO3)nc(C)nc2s1 (stereo unspecified)	n	x	n	n
COc1cccc(Oc2cn[nH]c2-c2ccc(OC)cc2O)c1	n	n	84	n

Assay outcomes from PubChem BioAssay.
